Reference: publication PMC7111275 (European Journal of Medicinal Chemistry, 2013)

Assays:
HIV = assay: Anti-HIV activity in cellular assay; format: cell-based; conditions: Human immunodeficiency virus 1, read-out: Anti-HIV activity EC90
[1] = system: hepatitis C virus (HCV) replicon in Huh 7 cells; assay: Subgenomic HCV replicon system in Huh 7 cells; format: cell-based; conditions: 10 μM
How it was run: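 Huh 7 Clone B cells carrying subgenomic HCV replicon RNA were seeded at 3000 cells/well and given test compound at 10 μM in triplicate immediately after seeding. After 5 days at 37 °C in 5% CO2, total RNA was extracted. Replicon RNA was measured against an rRNA internal control by one-step multiplex real-time RT-PCR. ΔCt was taken versus the no-drug control, where ΔCt 3.3 = 1-log reduction; rRNA ΔCt gave cytotoxicity. 2′-C-Me-C at 10 μM served as the control.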

[2] = system: PBMC, human lymphoblastoid CEM and Vero cells; assay: Cytotoxicity testing in PBMC, CEM and Vero cells; format: cell-based; conditions: at 100 μM
Hel cells = conditions: at 100 μM, Hel cell cultures

Which EC90 (HIV) does the source give for CC(C)(C)C(=O)OCOP(=O)(C/C=C/Cn1ccc(N)nc1=O)OCOC(=O)C(C)(C)C [Compound 8a, (E)-N^1-(4′-Bis(POM)phosphinyl-2′-butenyl)-cytosine] here?
The EC90 was over 100 µM.

And the “Anti-HCV activity (in words)” value [1]?
Its value is “pronounced anti-HCV activity”.

What about the “Cytotoxicity (in words)” value [2] of the same compound?
The value was “without significant cytotoxicity”.

What does the source list for COC(=O)c1nccn(C/C=C/CP(=O)(OCOC(=O)C(C)(C)C)OCOC(=O)C(C)(C)C)c1=O [Compound 13, (E)-N^1-(4′-Bis(POM)-phosphinylbut-2′-enyl)-3-oxo-pyrazine-2-methylester]?
Anti-HCV activity (in words) [1]: pronounced anti-HCV activity; Cytotoxicity (in words) [2]: without significant cytotoxicity

What does the source list for CC(C)(C)C(=O)OCOP(=O)(C/C=C/Cn1ccnc(C(N)=O)c1=O)OCOC(=O)C(C)(C)C [Compound 14, (E)-N^1-(4′-Bis(POM)-phosphinylbut-2′-enyl)-3-oxo-pyrazine-2-carboxamide]?
Anti-HCV activity (in words) [1]: pronounced anti-HCV activity; Cytotoxicity (in words) [2]: without significant cytotoxicity

With CC(C)(C)C(=O)OCOP(=O)(C/C=C/Cn1cc(C(=O)O)nn1)OCOC(=O)C(C)(C)C [Compound 24, (E)-1-(4′-Bis(POM)-phosphinylbut-2′-enyl)-4-(carboxylic acid)-1,2,3-triazole] as the compound, how does the “Anti-HCV activity (in words)” value [1] read?
Its value is “pronounced anti-HCV activity”.

And the “Cytotoxicity (in words)” value [2]?
Its value is “without significant cytotoxicity”.

How did the “Cytotoxicity (in words)” value (Hel cells) turn out when CC(C)(C)C(=O)OCOP(=O)(C/C=C/Cn1cc(CO)nn1)OCOC(=O)C(C)(C)C [Compound 31, (E)-1-(4′-Bis(POM)-phosphinylbut-2′-enyl)-4-(hydroxymethyl)-1,2,3-triazole] was run?
The value was “no observed cytotoxicity”.
